This is a sample that favours compounds with a hit; in the whole collection about 2.9% have one here.
mABHD4 FP: ABHD4 (mouse) inhibition, primary FP screen; actives 0.54% (n = 370,000); inhibition, % at 8.92 µM; Q8VD66; purified mABHD4, FP-Rh probe fluorescence polarization;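 active = inhibition exceeding the mean over every tested compound plus 3 SD, cut at about 30% in these data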;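 note: 0% = plate median of compound wells and 100% = S159A mutant with DMSO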
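Assay system: Wild-type mouse ABHD4 protein | Medium: HEPES pH 7.0 buffer, 150 mM NaCl, 0.01% Pluronic F-127 | Incubation: Enzyme–compound pre-incubation 45 min, then probe 60 min, both 25 °C | Technique: Fluorescence polarization with parallel and perpendicular emission, 525/598 nm | Evaluation: % inhibition of FP-Rh probe binding versus controls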
TCR CD3 inh: blocks the human TCR-CD3 interaction; TAMRA-labeled TCR probe fluorescence, biochemical; inhibition, % at 9.4 µM; actives 0.37% (n = 360,000); AID 651800; in the data active = inhibition above about 19%;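 note: recombinant mutant TCR 2C K166C tagged with TAMRA read by polarization; 0% = receptor in buffer alone and 100% = receptor with positive control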
SIAE inh: inhibitors of human sialic acid acetylesterase SIAE. inhibition, % at 9.66 µM. Q9HAT2. AID 1053197. actives 0.69% (n = 370,000). SIAE FP-Rh probe binding, fluorescence polarization;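 active = inhibition above a cutoff: mean of compounds within the control limits plus 3 SD of those, cut at about 17% in these data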;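 note: 0% = plate median of compound wells and 100% = probe without SIAE protein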
PRMT1 inh: blocks human protein arginine methyltransferase 1; AID 652257; recombinant PRMT1, activity-based probe fluorescence polarization; actives 1.3% (n = 370,000); inhibition, % at 2.79 µM;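 active = inhibition above about 21% made by adding two undisclosed values, limit read from the data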
HTRA1 inh: blocks human HTRA1 serine peptidase; recombinant HTRA1, FP-rhodamine activity-based probe, fluorescence polarization; inhibition, % at 5.96 µM; AID 504803; actives 0.5% (n = 340,000); in the data active = inhibition above about 36%;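 note: 0% = enzyme with DMSO and 100% = wells lacking enzyme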
Target sequence (Q92743 whole entry, looked up): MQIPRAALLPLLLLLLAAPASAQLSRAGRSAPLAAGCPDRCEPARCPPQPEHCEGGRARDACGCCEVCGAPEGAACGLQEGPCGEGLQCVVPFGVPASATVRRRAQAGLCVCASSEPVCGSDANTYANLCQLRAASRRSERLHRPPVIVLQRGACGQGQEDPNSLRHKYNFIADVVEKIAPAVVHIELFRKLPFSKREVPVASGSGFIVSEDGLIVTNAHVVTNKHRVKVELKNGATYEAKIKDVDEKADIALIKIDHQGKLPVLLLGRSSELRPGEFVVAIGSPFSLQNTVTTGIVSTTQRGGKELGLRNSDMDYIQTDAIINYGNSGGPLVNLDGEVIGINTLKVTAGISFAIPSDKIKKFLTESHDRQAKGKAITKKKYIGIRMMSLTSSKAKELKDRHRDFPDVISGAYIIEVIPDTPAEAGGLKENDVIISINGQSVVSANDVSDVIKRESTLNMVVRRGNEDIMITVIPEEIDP
ATG4B inhibitor: inhibitors of human ATG4B cysteine protease; ATG4B cleavage of LC3-PLA2, NBD-HPC fluorescence, 1 h; Q9Y4P1; AID 504462; inhibition, % at 8.33 µM; actives 0.51% (n = 340,000); in the data active = inhibition above about 40%
PRMT1 confirm: confirmation of human PRMT1 inhibitors; inhibition, % at 2.79 µM; actives 42% (n = 3,300); shares compounds with PRMT1 inh; recombinant His-PRMT1, activity-based probe fluorescence polarization; AID 687036;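 active = mean inhibition across replicates above the hit cutoff derived for the earlier primary screen, cut at about 22% in these data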
The depositor's hits bear a star; . = no result shown.

SMILES	mABHD4 FP	TCR CD3 inh	SIAE inh	PRMT1 inh	HTRA1 inh	ATG4B inhibitor	PRMT1 confirm
Cc1cccc(C)c1-n1nnnc1C1(C)CN(S(C)(=O)=O)CC(=O)N1Cc1ccc(F)cc1 (configuration not stated)	1	.	1	-4	.	.	.
CCC[C@H]1[C@@H](NC(=S)Nc2ccccc2Cl)CC[C@@]23CCCN2C(=O)CCC[C@@H]13	1	.	-3	2	.	.	.
Cc1sc2nc(C3CC3)nc(SCC(=O)N3CCCc4ccccc43)c2c1C	4	-4	-14	3	.	.	.
CCOC(=O)[C@]12CCCCC/C=C\1N(CCc1ccc(Cl)cc1)C(=O)[C@H]2CC(=O)NCCCOC	-2	.	-2	-1	.	.	.
COc1cc(N2C(=O)C=CC2=O)ccc1N1C(=O)C=CC1=O	5	5	-2	91*	0	4	87*
Cc1sc2nc(SCC(=O)Nc3ccc(S(N)(=O)=O)cc3)[nH]c(=O)c2c1C	-3	10	-17	0	-7	-3	.
Cc1cc(N2CCN(C(=O)Oc3ccc(-c4ccccc4)cc3)CC2)c2ccccc2n1	-2	.	1	2	.	.	.
c1ccc(Cn2ccc3ccc(-c4ccc5ccn(Cc6ccc(-c7ccccc7)cc6)c5c4)cc32)cc1	8	.	-7	7	.	.	.
O=C(NC1CCCCC1)C(c1ccc(C(F)(F)F)cc1)n1c(=O)c(-c2ccco2)nc2ccccc21 (configuration not stated)	-12	-1	-13	29*	.	.	15
O=C(/C=C/c1ccccc1)CCN1CCCCC1	7	-1	-3	25*	6	1	50*
Cc1ccc2c(c1)-c1c(cnn1CC(=O)N(Cc1ccco1)C1CCCCC1)CO2	-6	0	-4	1	-18	7	.
CC(=O)c1cc(-c2ccc(Cl)c(Cl)c2)c(=O)n2c1CCC2	5	.	3	3	.	.	.
Cc1snc(SCC(=O)c2ccc([N+](=O)[O-])cc2)c1C#N	16	4	11	47*	12	-16	53*
CN1[C@@H](Cc2ccccc2)COc2cc(F)ccc2S1(=O)=O	-12	.	-2	5	.	.	.
Cc1ccc(-c2nc3cnccn3c2Nc2ccccc2)o1	12	6	6	67*	4	-12	9
Cc1cccc2sc(=S)[nH]c12	-8	-1	12	28*	.	.	16
CC(=Nc1cccc(C)c1)c1sc2ccccc2c1O	4	2	7	26*	-2	15	19
Cc1ncc(CO)c(/C=N/Nc2cccc(Cl)n2)c1O	-7	0	-11	11	0	-3	.
COCCN(C(=O)CSc1nnc(-c2ccccc2C)n1C)c1c(N)n(Cc2ccccc2)c(=O)[nH]c1=O	-1	-1	15	28*	-1	-6	33*
COC(=O)c1ccc(/C=C2\CCn3c2nc2cc(C(=O)O)ccc2c3=O)cc1	.	.	.	.	5	-5	.
Cc1ccc(N2C(=O)CC(Sc3ncn[nH]3)C2=O)cc1C (configuration not stated)	5	10	4	61*	-3	-10	44*
Cc1oc(-c2ccc3c(c2)OCCO3)cc1C(=O)O	-7	-8	-2	42*	3	-6	6
COC(=O)c1cc2c(c3c4cc(OC)ccc4n(S(=O)(=O)c4ccc(OC)cc4)c13)C(=O)N(Cc1ccc(C(F)(F)F)cc1)C2	-2	2	-6	5	.	.	.
COc1cc(/C=C(\C(=O)O)c2ccc(S(=O)(=O)N3CCCC3)s2)cc(OC)c1	10	-2	2	4	-3	-7	.
Cc1ccccc1N/N=C/c1sc(=O)n(Cc2cccc(C(=O)O)c2)c1Cl	11	3	-15	75*	7	21	5
SMILES	mABHD4 FP	TCR CD3 inh	SIAE inh	PRMT1 inh	HTRA1 inh	ATG4B inhibitor	PRMT1 confirm
COc1ccc(CCNC(=O)CSc2nc3[nH]c(=O)cc(O)c3s2)cc1	10	1	7	29*	-3	-3	4
CC(/C=C1\SC(=O)N(CCCC(=O)O)C1=O)=C\c1ccccc1	5	1	10	2	3	11	.
O=C(Nc1nc2ncccn2c1-c1ccc(F)cc1)C1CC1	1	.	6	-1	.	.	.
C=CCSC1=N/C(=C\c2ccc3c(c2)OCO3)C(=O)S1	9	2	0	3	-7	6	.
CCn1nc(C)cc1-c1nnc(Sc2ncc([N+](=O)[O-])s2)n1C	2	0	2	55*	8	1	63*
COc1ccc(CCNC(=O)C/C(C)=N/NC(=O)c2ccc(Cl)cc2Cl)cc1OC	-2	3	11	-3	-4	0	.
Cc1ccc(S(=O)(=O)NN=CC=CC=NNS(=O)(=O)c2ccc(C)cc2)cc1	16	-5	6	39*	9	.	44*
Cn1cnnc1Sc1nc2ccccc2nc1NS(=O)(=O)c1ccccc1	-4	-5	-3	1	4	-11	.
CS(=O)(=O)N[C@@H]1C[C@@H]2O[C@H](CO)CC[C@@H]2O[C@@H]1CCc1ccc(/C=C/c2ccccc2)cc1	-7	.	-2	-2	.	.	.
Cc1ccc(C(=O)/C=C/C(=O)O)cc1	9	0	0	40*	5	8	30*
CC1(C)Cc2c(C#N)c(N)sc(=S)c2CO1	3	-5	-5	46*	4	1	20
NC(=O)c1ccc(SCC(=O)OCC(=O)NCc2cccs2)c([N+](=O)[O-])c1	-6	9	-17	45*	6	-10	-4
Cc1ccc(C(=O)CSc2ccccn2)cc1	-6	4	6	61*	-1	-2	40*
Cc1cccc(CCNC(=O)CSc2nc3c([nH]2)c(=O)n(C)c(=O)n3C)c1	4	.	1	1	.	.	.

Screens: PubChem, several laboratories
